Columns and labels:
Mus musculus [1] = assay: Tested in vivo for the analgesic activity by measuring the inhibition of phenyl-p-quinone- induced writhing (PQW) in mice upon subcutaneous administration; 7.2-21.9; assay type: functional; conditions: sc
Outline: (§1)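 Compounds were given as racemic hydrobromide salts. The vehicle, also used as the control in both the tail-flick and the phenylquinone writhing tests, was distilled water with a few drops of Tween 80.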

Mus musculus [2] = assay: Tested in vivo for the analgesic activity by measuring the delay in response to noxious heat stimuli (D'Amour-Smith tail-flick method) in mice upon subcutaneous administration; assay type: functional; conditions: sc; outline: as §1
Opioid receptor = Opioid receptor (Rattus norvegicus, UniProt P33533+P34975+P33535); assay: Tested for In vitro binding constant for Opioid receptors by measuring the inhibition of stereospecific binding of [3H]naloxone in rat brain homogenates; assay type: tissue-based
Mus musculus [3] = assay: Tested in vivo for the analgesic activity by measuring the inhibition of phenyl-p-quinone- induced writhing (PQW) in mice upon subcutaneous administration; 0.20-0.36; assay type: functional; conditions: sc; outline: as §1
Mus musculus [4] = assay: Tested in vivo for the analgesic activity by measuring the inhibition of phenyl-p-quinone- induced writhing (PQW) in mice upon subcutaneous administration; 3.2-4.4; assay type: functional; conditions: sc; outline: as §1
Mus musculus [5] = assay: Tested in vivo for the analgesic activity by measuring the inhibition of phenyl-p-quinone- induced writhing (PQW) in mice upon subcutaneous administration; 2.6-3.4; assay type: functional; conditions: sc; outline: as §1
Mus musculus [6] = assay: Tested in vivo for the analgesic activity by measuring the inhibition of phenyl-p-quinone- induced writhing (PQW) in mice upon subcutaneous administration; 2.2-2.7; assay type: functional; conditions: sc; outline: as §1
Mus musculus [7] = assay: Tested in vivo for the analgesic activity by measuring the delay in response to noxious heat stimuli (D'Amour-Smith tail-flick method) in mice upon subcutaneous administration; 7.4-24.4; assay type: functional; conditions: sc; outline: as §1
Mus musculus [8] = assay: Tested in vivo for the analgesic activity by measuring the inhibition of phenyl-p-quinone- induced writhing (PQW) in mice upon subcutaneous administration; 2.1-2.9; assay type: functional; conditions: sc; outline: as §1
Mus musculus [9] = species on record: Mus musculus; assay: animal or person; conditions: sc

Row | SMILES | ED50 (Mus musculus [2]) | IC50 (Opioid receptor) | other results
1 | CN1CCC2(c3ccc(O)cc3)CCC1C2 (stereo not drawn) | > 25 mg/kg | 7290 nM | ED50 (Mus musculus [1]): 10.8 mg/kg
2 | O=C(CCCN1CCC2(c3ccc(O)cc3)CCC1C2)c1ccc(F)cc1 (stereo not drawn) | > 25 mg/kg | 268 nM | ED50 (Mus musculus [3]): 0.27 mg/kg
3 | CCCN1CCC2(c3ccc(O)cc3)CCC1C2 (stereo not drawn) | > 25 mg/kg | 6980 nM | ED50 (Mus musculus [4]): 3.7 mg/kg
4 | Oc1ccc(C23CCC(C2)N(CC2CC2)CC3)cc1 (stereo not drawn) | > 25 mg/kg | 2780 nM | ED50 (Mus musculus [5]): 3 mg/kg
5 | Oc1ccc(C23CCC(C2)N(CCc2ccccc2)CC3)cc1 (stereo not drawn) | > 25 mg/kg | 340 nM | ED50 (Mus musculus [6]): 2.5 mg/kg
6 | CC(C)=CCN1CC[C@]2(C)c3cc(O)ccc3C[C@H]1[C@H]2C [(+)-PENTAZOCINE] | – | – | ED50 (Mus musculus [7]): 14.6 mg/kg; ED50 (Mus musculus [8]): 2.4 mg/kg
7 | CN1CC[C@]23c4c5ccc(O)c4O[C@H]2[C@@H](O)C=C[C@H]3[C@H]1C5 [MORPHINE] | – | – | ED50 (Mus musculus [9]): 0.68 mg/kg

— ChEMBL document CHEMBL1121599, “Synthesis and analgesic activity of some 5-(4-hydroxyphenyl)-2-azabicyclo[3.2.1]octanes” (J Med Chem, 1980)
